Source: ChEMBL document CHEMBL1137764, “Design, synthesis, antibacterial activity and physicochemical parameters of novel N-4-piperazinyl derivatives of norfloxacin” (Bioorg Med Chem, 2009)
Converted amounts (≈) assume the structure as drawn.

Tests used:
[1] = tested on: Staphylococcus aureus; assay: Antimicrobial activity against Staphylococcus aureus at 512 ug/ml after 24 hrs by agar diffusion technique; type: functional; conditions: read-out: DIZ
In short: (§1)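 Strains came from a university microbiology department. Inocula were 10⁶ CFU/mL. Mueller-Hinton agar was seeded with culture, poured 3–4 mm thick, and 10 mm cups were bored. Compounds were dissolved in DMF (10 mg/mL stock), diluted, and the solution was placed in the cups. Plates were incubated at 37 °C overnight. Inhibition zone diameter (mm) was read at 24 h.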

[2] = tested on: Klebsiella pneumoniae; assay: Antimicrobial activity against Klebsiella pneumoniae after 24 hrs by agar diffusion technique; type: functional; conditions: for MIC: Klebsiella pneumoniae, 24 h
In short: (§2)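 Agar cup diffusion on Mueller-Hinton agar seeded from 10⁶ CFU/mL suspensions, with 10 mm cups in a 3–4 mm layer. Compounds were in DMF (10 mg/mL stock) at several concentrations. Plates were incubated at 37 °C and zones measured after 24 h. MIC was taken as the intercept of the plot of log concentration against inhibition zone diameter.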

[3] = tested on: Pseudomonas aeruginosa; assay: Antimicrobial activity against Pseudomonas aeruginosa at 512 ug/ml after 24 hrs by agar diffusion technique; type: functional; conditions: read-out: DIZ; in short: as §1
[4] = tested on: Escherichia coli; assay: Antimicrobial activity against Escherichia coli at 16 ug/ml after 24 hrs by agar diffusion technique; type: functional; conditions: read-out: DIZ; in short: as §1
[5] = tested on: Escherichia coli; assay: Antimicrobial activity against Escherichia coli at 128 ug/ml after 24 hrs by agar diffusion technique; type: functional; conditions: read-out: DIZ; in short: as §1
[6] = tested on: Escherichia coli; assay: Antimicrobial activity against Escherichia coli at 64 ug/ml after 24 hrs by agar diffusion technique; type: functional; conditions: read-out: DIZ; in short: as §1
[7] = tested on: Staphylococcus aureus; assay: Antimicrobial activity against Staphylococcus aureus at 16 ug/ml after 24 hrs by agar diffusion technique; type: functional; conditions: read-out: DIZ; in short: as §1
[8] = tested on: Klebsiella pneumoniae; assay: Antimicrobial activity against Klebsiella pneumoniae at 128 ug/ml after 24 hrs by agar diffusion technique; type: functional; conditions: read-out: DIZ; in short: as §1
[9] = tested on: Escherichia coli; assay: Antimicrobial activity against Escherichia coli after 24 hrs by agar diffusion technique; type: functional; conditions: for MIC: Escherichia coli, 24 h; in short: as §2
[10] = tested on: Staphylococcus aureus; assay: Antimicrobial activity against Staphylococcus aureus at 64 ug/ml after 24 hrs by agar diffusion technique; type: functional; conditions: read-out: DIZ; in short: as §1
[11] = tested on: Staphylococcus aureus; assay: Antimicrobial activity against Staphylococcus aureus after 24 hrs by agar diffusion technique; type: functional; conditions: for MIC: Staphylococcus aureus, 24 h; in short: as §2
[12] = tested on: Klebsiella pneumoniae; assay: Antimicrobial activity against Klebsiella pneumoniae at 64 ug/ml after 24 hrs by agar diffusion technique; type: functional; conditions: read-out: DIZ; in short: as §1
[13] = tested on: Pseudomonas aeruginosa; assay: Antimicrobial activity against Pseudomonas aeruginosa at 64 ug/ml after 24 hrs by agar diffusion technique; type: functional; conditions: read-out: DIZ; in short: as §1
[14] = tested on: Pseudomonas aeruginosa; assay: Antimicrobial activity against Pseudomonas aeruginosa at 4 ug/ml after 24 hrs by agar diffusion technique; type: functional; conditions: read-out: DIZ; in short: as §1
[15] = tested on: Escherichia coli; assay: Antimicrobial activity against Escherichia coli at 4 ug/ml after 24 hrs by agar diffusion technique; type: functional; conditions: read-out: DIZ; in short: as §1
[16] = tested on: Klebsiella pneumoniae; assay: Antimicrobial activity against Klebsiella pneumoniae at 512 ug/ml after 24 hrs by agar diffusion technique; type: functional; conditions: read-out: DIZ; in short: as §1
[17] = Octanol-phosphate buffer partition coefficient, log D at pH 7.4 by spectrophotometry; type: physicochemical
In short: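 Shake-flask method. A 0.2 mg/mL stock was diluted into pH 7.4 phosphate buffer and mixed with an equal volume of n-octanol, phases mutually presaturated and protected from light. Samples were vortexed 3 min, then shaken 5 h at 25 °C. Both phases were assayed by UV at 270–280 nm. D is the molar concentration ratio, octanol to aqueous.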

[18] = tested on: Escherichia coli; assay: Antimicrobial activity against Escherichia coli at 512 ug/ml after 24 hrs by agar diffusion technique; type: functional; conditions: read-out: DIZ; in short: as §1
[19] = tested on: Pseudomonas aeruginosa; assay: Antimicrobial activity against Pseudomonas aeruginosa after 24 hrs by agar diffusion technique; type: functional; conditions: for MIC: Pseudomonas aeruginosa, 24 h; in short: as §2
[20] = tested on: Staphylococcus aureus; assay: Antimicrobial activity against Staphylococcus aureus at 128 ug/ml after 24 hrs by agar diffusion technique; type: functional; conditions: read-out: DIZ; in short: as §1
[21] = tested on: Pseudomonas aeruginosa; assay: Antimicrobial activity against Pseudomonas aeruginosa at 128 ug/ml after 24 hrs by agar diffusion technique; type: functional; conditions: read-out: DIZ; in short: as §1
[22] = tested on: Staphylococcus aureus; assay: Antimicrobial activity against Staphylococcus aureus at 4 ug/ml after 24 hrs by agar diffusion technique; type: functional; conditions: read-out: DIZ; in short: as §1
[23] = tested on: Klebsiella pneumoniae; assay: Antimicrobial activity against Klebsiella pneumoniae at 16 ug/ml after 24 hrs by agar diffusion technique; type: functional; conditions: read-out: DIZ; in short: as §1
[24] = tested on: Klebsiella pneumoniae; assay: Antimicrobial activity against Klebsiella pneumoniae at 4 ug/ml after 24 hrs by agar diffusion technique; type: functional; conditions: read-out: DIZ; in short: as §1
[25] = tested on: Pseudomonas aeruginosa; assay: Antimicrobial activity against Pseudomonas aeruginosa at 16 ug/ml after 24 hrs by agar diffusion technique; type: functional; conditions: read-out: DIZ; in short: as §1

| SMILES | zone of inhibition at 512 µg/mL [1] | logMIC [2] | MIC [2] | zone of inhibition at 512 µg/mL [3] | zone of inhibition at 16 µg/mL [4] | zone of inhibition at 128 µg/mL [5] | zone of inhibition at 64 µg/mL [6] | zone of inhibition at 16 µg/mL [7] | zone of inhibition at 128 µg/mL [8] | logMIC [9] | MIC [9] | zone of inhibition at 64 µg/mL [10] | logMIC [11] | MIC [11] | zone of inhibition at 64 µg/mL [12] | zone of inhibition at 64 µg/mL [13] | zone of inhibition at 4 µg/mL [14] | zone of inhibition at 4 µg/mL [15] | zone of inhibition at 512 µg/mL [16] | logD [17] | further results |
| --- | --- | --- | --- | --- | --- | --- | --- | --- | --- | --- | --- | --- | --- | --- | --- | --- | --- | --- | --- | --- | --- |
| CCn1cc(C(=O)O)c(=O)c2cc(F)c(N3CCN(CN4C(=O)CCC4=O)CC3)cc21 | 22 mm | 2.11 | 128 µg/mL (≈ 297 µM) | 27 mm | 0 mm | 0 mm | 0 mm | 4 mm | 22 mm | 0 | < 1 µg/mL | 12 mm | 0.6 | 4 µg/mL (≈ 9.29 µM) | 20 mm | 13 mm | 0 mm | 0 mm | 31 mm | -0.8 | zone of inhibition at 512 µg/mL [18]: 5 mm; logMIC [19]: 0.7; MIC [19]: 5 µg/mL (≈ 11.6 µM); zone of inhibition at 128 µg/mL [20]: 13 mm; zone of inhibition at 128 µg/mL [21]: 15 mm; zone of inhibition at 4 µg/mL [22]: 0 mm; zone of inhibition at 16 µg/mL [23]: 15 mm; zone of inhibition at 4 µg/mL [24]: 8 mm; zone of inhibition at 16 µg/mL [25]: 9 mm |
| CCn1cc(C(=O)O)c(=O)c2cc(F)c(N3CCN(CN4C(=O)c5cccc6cccc(c56)C4=O)CC3)cc21 | 15 mm | 1.81 | 64 µg/mL (≈ 121 µM) | 10 mm | 0 mm | 0 mm | 0 mm | 0 mm | 8 mm | 2.11 | 128 µg/mL (≈ 242 µM) | 0 mm | 2.11 | 128 µg/mL (≈ 242 µM) | 0 mm | 0 mm | 0 mm | 0 mm | 9 mm | -0.9 | zone of inhibition at 512 µg/mL [18]: 13 mm; logMIC [19]: 2.11; MIC [19]: 128 µg/mL (≈ 242 µM); zone of inhibition at 128 µg/mL [20]: 0 mm; zone of inhibition at 128 µg/mL [21]: 0 mm; zone of inhibition at 4 µg/mL [22]: 0 mm; zone of inhibition at 16 µg/mL [23]: 0 mm; zone of inhibition at 4 µg/mL [24]: 0 mm; zone of inhibition at 16 µg/mL [25]: 0 mm |
| CCn1cc(C(=O)O)c(=O)c2cc(F)c(N3CCN(CN4CCOCC4)CC3)cc21 | 10 mm | 2.11 | 128 µg/mL (≈ 306 µM) | 15 mm | 0 mm | 0 mm | 0 mm | 7 mm | 0 mm | 2.11 | 128 µg/mL (≈ 306 µM) | 7 mm | 0 | < 1 µg/mL | 0 mm | 3 mm | 0 mm | 0 mm | 20 mm | -0.043 | zone of inhibition at 512 µg/mL [18]: 30 mm; logMIC [19]: 1.2; MIC [19]: 16 µg/mL (≈ 38.2 µM); zone of inhibition at 128 µg/mL [20]: 8 mm; zone of inhibition at 128 µg/mL [21]: 3 mm; zone of inhibition at 4 µg/mL [22]: 5 mm; zone of inhibition at 16 µg/mL [23]: 0 mm; zone of inhibition at 4 µg/mL [24]: 0 mm; zone of inhibition at 16 µg/mL [25]: 0 mm |
| CCn1cc(C(=O)O)c(=O)c2cc(F)c(N3CC[N+](CCO)(CCO)CC3)cc21.[Br-] | 14 mm | 1 | 10 µg/mL | 0 mm | 4 mm | 9 mm | 7 mm | 0 mm | 5 mm | 0.6 | 4 µg/mL | 0 mm | 2.11 | 128 µg/mL | 4 mm | 0 mm | 0 mm | 0 mm | 11 mm | 0.158 | zone of inhibition at 512 µg/mL [18]: 12 mm; logMIC [19]: 2.71; MIC [19]: > 512 µg/mL; zone of inhibition at 128 µg/mL [20]: 0 mm; zone of inhibition at 128 µg/mL [21]: 0 mm; zone of inhibition at 4 µg/mL [22]: 0 mm; zone of inhibition at 16 µg/mL [23]: 0 mm; zone of inhibition at 4 µg/mL [24]: 0 mm; zone of inhibition at 16 µg/mL [25]: 0 mm |
